# ChEMBL document CHEMBL4152256, “Structure-activity relationship of new antimalarial 1-aryl-3-susbtituted propanol derivatives: Synthesis, preliminary toxicity profiling, parasite life cycle stage studies, target exploration, and targeted delivery” (Eur J Med Chem, 2018)
# Columns and labels:
# Plasmodium falciparum [1] = assay: Antiplasmodial activity against multidrug-resistant Plasmodium falciparum FCR-3 by [3H]-hypoxanthine incorporation assay; format: functional, organism-based, FCR-3/Gambia; conditions: Plasmodium falciparum, FCR-3/Gambia
# In short: (§1)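 Blood-stage P. falciparum 3D7 and FCR-3 were tested by a modified [3H]-hypoxanthine incorporation assay. Chloroquine was the reference in all runs.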
# Plasmodium falciparum [2] = assay: Antiplasmodial activity against chloroquine-sensitive Plasmodium falciparum 3D7 by [3H]-hypoxanthine incorporation assay; format: functional, organism-based; conditions: Plasmodium falciparum, 3D7; in short: as §1
# [3] = Cytotoxicity against human HepG2A16 cells by MTT assay; format: cell-based; conditions: HepG2A16 cells
# In short: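 MTT viability assay on HepG2-A16 cells, giving CC50 values.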
# [4] = Genotoxicity in Salmonella typhimurium TA1535 harboring pSK1002 assessed as survival at 0.125 mg/ml in absence of Sprague-Dawley rat liver S9 fraction after by SOS/umu assay relative to control; format: toxicity, organism-based; conditions: salmonella enterica subsp. enterica serovar typhimurium, read-out: Survival
# [5] = Genotoxicity in Salmonella typhimurium TA1535 harboring pSK1002 assessed as umu gene induction at 0.125 mg/ml in absence of Sprague-Dawley rat liver S9 fraction after by SOS/umu assay relative to control; format: toxicity, organism-based; conditions: salmonella enterica subsp. enterica serovar typhimurium, read-out: FC
# [6] = Genotoxicity in Salmonella typhimurium TA1535 harboring pSK1002 assessed as survival at 0.125 mg/ml in presence of Sprague-Dawley rat liver S9 fraction after by SOS/umu assay relative to control; format: toxicity, organism-based; conditions: salmonella enterica subsp. enterica serovar typhimurium, read-out: Survival
# [7] = Genotoxicity in Salmonella typhimurium TA1535 harboring pSK1002 assessed as umu gene induction at 0.125 mg/ml in presence of Sprague-Dawley rat liver S9 fraction after by SOS/umu assay relative to control; format: toxicity, organism-based; conditions: salmonella enterica subsp. enterica serovar typhimurium, read-out: FC
# [8] = Genotoxicity in Salmonella typhimurium TA1535 harboring pSK1002 assessed as survival at 0.063 mg/ml in absence of Sprague-Dawley rat liver S9 fraction after by SOS/umu assay relative to control; format: toxicity, organism-based; conditions: salmonella enterica subsp. enterica serovar typhimurium, read-out: Survival
# [9] = Genotoxicity in Salmonella typhimurium TA1535 harboring pSK1002 assessed as umu gene induction at 0.063 mg/ml in absence of Sprague-Dawley rat liver S9 fraction after by SOS/umu assay relative to control; format: toxicity, organism-based; conditions: salmonella enterica subsp. enterica serovar typhimurium, read-out: FC
# [10] = Genotoxicity in Salmonella typhimurium TA1535 harboring pSK1002 assessed as survival at 0.063 mg/ml in presence of Sprague-Dawley rat liver S9 fraction after by SOS/umu assay relative to control; format: toxicity, organism-based; conditions: salmonella enterica subsp. enterica serovar typhimurium, read-out: Survival
# [11] = Genotoxicity in Salmonella typhimurium TA1535 harboring pSK1002 assessed as umu gene induction at 0.063 mg/ml in presence of Sprague-Dawley rat liver S9 fraction after by SOS/umu assay relative to control; format: toxicity, organism-based; conditions: salmonella enterica subsp. enterica serovar typhimurium, read-out: FC
# [12] = Genotoxicity in Salmonella typhimurium TA1535 harboring pSK1002 assessed as survival at 0.031 mg/ml in absence of Sprague-Dawley rat liver S9 fraction after by SOS/umu assay relative to control; format: toxicity, organism-based; conditions: salmonella enterica subsp. enterica serovar typhimurium, read-out: Survival
# [13] = Genotoxicity in Salmonella typhimurium TA1535 harboring pSK1002 assessed as umu gene induction at 0.031 mg/ml in absence of Sprague-Dawley rat liver S9 fraction after by SOS/umu assay relative to control; format: toxicity, organism-based; conditions: salmonella enterica subsp. enterica serovar typhimurium, read-out: FC
# [14] = Genotoxicity in Salmonella typhimurium TA1535 harboring pSK1002 assessed as umu gene induction at 0.031 mg/ml in presence of Sprague-Dawley rat liver S9 fraction after by SOS/umu assay relative to control; format: toxicity, organism-based; conditions: salmonella enterica subsp. enterica serovar typhimurium, read-out: FC
# [15] = Genotoxicity in Salmonella typhimurium TA1535 harboring pSK1002 assessed as survival at 0.016 mg/ml in absence of Sprague-Dawley rat liver S9 fraction after by SOS/umu assay relative to control; format: toxicity, organism-based; conditions: salmonella enterica subsp. enterica serovar typhimurium, read-out: Survival
# [16] = Genotoxicity in Salmonella typhimurium TA1535 harboring pSK1002 assessed as umu gene induction at 0.016 mg/ml in absence of Sprague-Dawley rat liver S9 fraction after by SOS/umu assay relative to control; format: toxicity, organism-based; conditions: salmonella enterica subsp. enterica serovar typhimurium, read-out: FC
# [17] = Genotoxicity in Salmonella typhimurium TA1535 harboring pSK1002 assessed as umu gene induction at 0.016 mg/ml in presence of Sprague-Dawley rat liver S9 fraction after by SOS/umu assay relative to control; format: toxicity, organism-based; conditions: salmonella enterica subsp. enterica serovar typhimurium, read-out: FC
# [18] = Genotoxicity in Salmonella typhimurium TA1535 harboring pSK1002 assessed as survival at 0.008 mg/ml in absence of Sprague-Dawley rat liver S9 fraction after by SOS/umu assay relative to control; format: toxicity, organism-based; conditions: salmonella enterica subsp. enterica serovar typhimurium, read-out: Survival
# [19] = Genotoxicity in Salmonella typhimurium TA1535 harboring pSK1002 assessed as survival at 0.008 mg/ml in presence of Sprague-Dawley rat liver S9 fraction after by SOS/umu assay relative to control; format: toxicity, organism-based; conditions: salmonella enterica subsp. enterica serovar typhimurium, read-out: Survival
# [20] = Genotoxicity in Salmonella typhimurium TA1535 harboring pSK1002 assessed as umu gene induction at 0.008 mg/ml in presence of Sprague-Dawley rat liver S9 fraction after by SOS/umu assay relative to control; format: toxicity, organism-based; conditions: salmonella enterica subsp. enterica serovar typhimurium, read-out: FC
# [21] = Genotoxicity in Salmonella typhimurium TA1535 harboring pSK1002 assessed as survival at 0.004 mg/ml in absence of Sprague-Dawley rat liver S9 fraction after by SOS/umu assay relative to control; format: toxicity, organism-based; conditions: salmonella enterica subsp. enterica serovar typhimurium, read-out: Survival
# [22] = Genotoxicity in Salmonella typhimurium TA1535 harboring pSK1002 assessed as umu gene induction at 0.004 mg/ml in absence of Sprague-Dawley rat liver S9 fraction after by SOS/umu assay relative to control; format: toxicity, organism-based; conditions: salmonella enterica subsp. enterica serovar typhimurium, read-out: FC
# [23] = Genotoxicity in Salmonella typhimurium TA1535 harboring pSK1002 assessed as survival at 0.002 mg/ml in absence of Sprague-Dawley rat liver S9 fraction after by SOS/umu assay relative to control; format: toxicity, organism-based; conditions: salmonella enterica subsp. enterica serovar typhimurium, read-out: Survival
# [24] = Genotoxicity in Salmonella typhimurium TA1535 harboring pSK1002 assessed as umu gene induction at 0.002 mg/ml in absence of Sprague-Dawley rat liver S9 fraction after by SOS/umu assay relative to control; format: toxicity, organism-based; conditions: salmonella enterica subsp. enterica serovar typhimurium, read-out: FC
# [25] = Genotoxicity in Salmonella typhimurium TA1535 harboring pSK1002 assessed as survival at 0.002 mg/ml in presence of Sprague-Dawley rat liver S9 fraction after by SOS/umu assay relative to control; format: toxicity, organism-based; conditions: salmonella enterica subsp. enterica serovar typhimurium, read-out: Survival
# [26] = Genotoxicity in Salmonella typhimurium TA1535 harboring pSK1002 assessed as umu gene induction at 0.002 mg/ml in presence of Sprague-Dawley rat liver S9 fraction after by SOS/umu assay relative to control; format: toxicity, organism-based; conditions: salmonella enterica subsp. enterica serovar typhimurium, read-out: FC
# [27] = Genotoxicity in Salmonella typhimurium TA1535 harboring pSK1002 assessed as survival at 0.001 mg/ml in absence of Sprague-Dawley rat liver S9 fraction after by SOS/umu assay relative to control; format: toxicity, organism-based; conditions: salmonella enterica subsp. enterica serovar typhimurium, read-out: Survival
# [28] = Genotoxicity in Salmonella typhimurium TA1535 harboring pSK1002 assessed as umu gene induction at 0.001 mg/ml in absence of Sprague-Dawley rat liver S9 fraction after by SOS/umu assay relative to control; format: toxicity, organism-based; conditions: salmonella enterica subsp. enterica serovar typhimurium, read-out: FC
# [29] = Genotoxicity in Salmonella typhimurium TA1535 harboring pSK1002 assessed as survival at 0.001 mg/ml in presence of Sprague-Dawley rat liver S9 fraction after by SOS/umu assay relative to control; format: toxicity, organism-based; conditions: salmonella enterica subsp. enterica serovar typhimurium, read-out: Survival
# [30] = Genotoxicity in Salmonella typhimurium TA1535 harboring pSK1002 assessed as umu gene induction at 0.001 mg/ml in presence of Sprague-Dawley rat liver S9 fraction after by SOS/umu assay relative to control; format: toxicity, organism-based; conditions: salmonella enterica subsp. enterica serovar typhimurium, read-out: FC
smiles,measurement,setting,value
COc1ccccc1C1=CCN(CCC(O)c2ccc(F)cc2)CC1 (stereo not given),IC50,Plasmodium falciparum [1],1320 nM
same,IC50,Plasmodium falciparum [2],2820 nM
same,CC50,[3],67 µM
same,viability at 0.125 mg/ml,[4],107%
same,fold induction at 0.125 mg/ml,[5],1
same,viability at 0.125 mg/ml,[6],88.5%
same,fold induction at 0.125 mg/ml,[7],1
same,viability at 0.063 mg/ml,[8],101%
same,fold induction at 0.063 mg/ml,[9],0.9
same,viability at 0.063 mg/ml,[10],91%
same,fold induction at 0.063 mg/ml,[11],0.9
same,viability at 0.031 mg/ml,[12],114%
same,fold induction at 0.031 mg/ml,[13],1
same,fold induction at 0.031 mg/ml,[14],1
same,viability at 0.016 mg/ml,[15],106%
same,fold induction at 0.016 mg/ml,[16],1
same,fold induction at 0.016 mg/ml,[17],1.2
same,viability at 0.008 mg/ml,[18],111%
same,viability at 0.008 mg/ml,[19],88.3%
same,fold induction at 0.008 mg/ml,[20],1
same,viability at 0.004 mg/ml,[21],104%
same,fold induction at 0.004 mg/ml,[22],1.1
same,viability at 0.002 mg/ml,[23],103%
same,fold induction at 0.002 mg/ml,[24],1.1
same,viability at 0.002 mg/ml,[25],87.2%
same,fold induction at 0.002 mg/ml,[26],1.1
same,viability at 0.001 mg/ml,[27],114%
same,fold induction at 0.001 mg/ml,[28],1
same,viability at 0.001 mg/ml,[29],103%
same,fold induction at 0.001 mg/ml,[30],1.2
